Assay results reported in ChEMBL document CHEMBL1124399, “Synthesis and structure-activity studies of some disubstituted phenylisoxazoles against human picornavirus” (J Med Chem, 1989).
≈ marks a conversion by molar mass, not a printed value. Where “and” joins values, the source holds several entries; their conditions need not be identical. Identical values can stand only once. Calls of active or inactive are those of the source. The rule behind the calls is not given here.

Columns and labels:
Enterovirus [1] = assay: (§1) In vitro anti-rhinovirus activity was measured as maximum testable levels - highest concentration of compound which causes no apparent effect on the cell monolayers; assay type: functional
Enterovirus [2] = assay: Minimum inhibitory concentration against rhinovirus serotype 21.; assay type: functional
Summary of the method: (§2)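 Rhinovirus minimum inhibitory concentration (MIC) determined in a plaque reduction assay in cell culture, testing each serotype separately.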

Enterovirus [3] = assay: Minimum inhibitory concentration against rhinovirus serotype 15; assay type: functional; summary of the method: as §2
Enterovirus [4] = assay: Concentration required to inhibit 80 percent rhinovirus cell culture; assay type: functional
Summary of the method: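 MIC80 is the concentration that inhibits 80% of the rhinovirus serotypes tested. It is derived from per-serotype MICs measured by plaque reduction assay.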

Enterovirus [5] = assay: Minimum inhibitory concentration against rhinovirus serotype 30; assay type: functional; summary of the method: as §2
Enterovirus [6] = assay: In vitro anti-rhinovirus activity was measured as mean MIC for five serotypes, HRV-1A, -2, -22, -41, and -50; assay type: functional
Summary of the method: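 Mean of plaque-reduction-assay MICs across five rhinovirus serotypes (HRV-1A, -2, -22, -41, -50), chosen to represent a range of sensitivity to this compound class.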

Enterovirus [7] = assay: Minimum inhibitory concentration against rhinovirus serotype 1A; assay type: functional; summary of the method: as §2
Enterovirus [8] = assay: Minimum inhibitory concentration against rhinovirus serotype 41; assay type: functional; summary of the method: as §2
Enterovirus [9] = assay: as §1; assay type: functional; remark: listed apart in the source
Enterovirus C [10] = assay: In vitro activity against coxsackie A- 4; assay type: functional
Enterovirus [11] = assay: Minimum inhibitory concentration against rhinovirus serotype 67; assay type: functional; conditions: Enterovirus; read-out: MIC; summary of the method: as §2
Echovirus [12] = assay: In vitro activity against echovirus-3; assay type: functional
Echovirus [13] = assay: In vitro activity against echovirus-4; assay type: functional
Enterovirus C [14] = assay: In vitro activity against polioviurs-2 (Lansing); assay type: functional
Coxsackievirus [15] = assay: In vitro activity against coxsackie A- 9; assay type: functional
Enterovirus C [16] = assay: In vitro activity against polioviurs-1 (Mahoney); assay type: functional
Enterovirus [17] = assay: Minimum inhibitory concentration against rhinovirus serotype 50; assay type: functional; summary of the method: as §2
Coxsackievirus [18] = assay: In vitro activity against coxsackie A- 11; assay type: functional
Enterovirus [19] = assay: Minimum inhibitory concentration against rhinovirus serotype 86; assay type: functional; summary of the method: as §2
Echovirus [20] = assay: In vitro activity against echovirus-30
Echovirus [21] = assay: In vitr oactivity against echovirus-3; assay type: functional
Coxsackievirus [22] = assay: In vitro activity against coxsackie A-2; assay type: functional
Coxsackievirus [23] = assay: In vitro activity against coxsackie B-2; assay type: functional
Enterovirus [24] = assay: Estimation by using phi 21 in combination with log P of compound 13 determined via RPHPLC-retention time procedure; assay type: functional
Summary of the method: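 Values estimated by adding substituent π constants to the measured log P of a reference analogue. That reference log P came from reversed-phase HPLC retention times, with mobile phase at pH 7.4 and n = 3.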

Enterovirus [25] = assay: Minimum inhibitory concentration against rhinovirus serotype 1B.; assay type: functional; conditions: Enterovirus; read-out: MIC; summary of the method: as §2
Echovirus [26] = assay: In vitro activity against echovirus-12
Echovirus [27] = assay: In vitro activity against echovirus-9 (Barty); assay type: functional
Coxsackievirus [28] = assay: In vitro activity against coxsackie A- 21
Echovirus [29] = assay: In vitro activity of the compound against echovirus-12
Coxsackievirus [30] = assay: In vitro activity against coxsackie A- 21; assay type: functional
Enterovirus [31] = assay: Minimum inhibitory concentration against rhinovirus serotype 89; assay type: functional; summary of the method: as §2
Enterovirus [32] = assay: Minimum inhibitory concentration against rhinovirus serotype 6.; assay type: functional; summary of the method: as §2

SMILES	MIC (Enterovirus [1]; Enterovirus, read-out: MIC)	MIC (Enterovirus [2]; Enterovirus, read-out: MIC)	MIC80 (Enterovirus [4])	MIC (Enterovirus [5]; Enterovirus, read-out: MIC)	MIC (Enterovirus [6])	MIC (Enterovirus [7])	MIC (Enterovirus [8])	MIC (Enterovirus [9])	MIC (Enterovirus [11])	MIC (Enterovirus [3]; Enterovirus, read-out: MIC)	MIC (Enterovirus [17])	MIC (Enterovirus [19])	MIC (Enterovirus [31])	MIC (Enterovirus [1])	other results
Cc1cc(CCCCCOc2c(Cl)cc(C3=NCCO3)cc2C(C)(C)C)on1	12.4 µM (≈ 5.02 µg/mL)	–	–	–	–	–	–	–	–	–	–	–	–	–	–
Cc1cc(CCCCCOc2c(Br)cc(C3=NCCO3)cc2Br)on1	–	0.3 µM (≈ 0.142 µg/mL)	1.3 µM (≈ 0.614 µg/mL)	0.4 µM (≈ 0.189 µg/mL)	0.63 µM (≈ 0.297 µg/mL)	0.1 µM (≈ 0.0472 µg/mL)	2.1 µM (≈ 0.992 µg/mL)	0.6 µM (≈ 0.283 µg/mL)	–	–	–	–	–	–	MIC (Enterovirus [3]): 0.04 µM and 0.1 µM; MIC (Enterovirus [5]): 0.2 µM (≈ 0.0944 µg/mL)
Cc1cc(CCCCCOc2c(Cl)cc(C3=NCCO3)cc2Cl)on1 [WIN-54954]	–	0.3 µM (≈ 0.115 µg/mL)	0.3 µM (≈ 0.115 µg/mL)	0.09 µM (≈ 0.0345 µg/mL)	0.7 µM (≈ 0.268 µg/mL)	0.02 µM (≈ 0.00767 µg/mL)	0.9 µM (≈ 0.345 µg/mL)	–	0.02 µM (≈ 0.00767 µg/mL)	0.3 µM (≈ 0.115 µg/mL)	2.6 µM (≈ 0.997 µg/mL)	0.02 µM (≈ 0.00767 µg/mL)	–	–	MIC (Enterovirus C [10]): 1.4 µM (≈ 0.537 µg/mL); MIC (Echovirus [12]): 0.18 µM (≈ 0.069 µg/mL); MIC (Echovirus [13]): 0.39 µM (≈ 0.149 µg/mL); MIC (Enterovirus C [14]): 0.55 µM (≈ 0.211 µg/mL); MIC (Coxsackievirus [15]): 13.2 µM (≈ 5.06 µg/mL); MIC (Enterovirus C [16]): 0.65 µM (≈ 0.249 µg/mL); MIC (Coxsackievirus [18]): 4.8 µM (≈ 1.84 µg/mL); MIC (Echovirus [20]): 0.08 µM (≈ 0.0307 µg/mL); MIC (Echovirus [21]): 1.4 µM (≈ 0.537 µg/mL); MIC (Coxsackievirus [22]): 8.6 µM (≈ 3.3 µg/mL); MIC (Coxsackievirus [23]): 0.13 µM (≈ 0.0498 µg/mL); MIC (Enterovirus [24]): 0.7 µM; MIC (Enterovirus [25]): 0.2 µM (≈ 0.0767 µg/mL); MIC (Echovirus [26]): 16.2 µM (≈ 6.21 µg/mL); MIC (Echovirus [27]): 2.6 µM (≈ 0.997 µg/mL); MIC (Coxsackievirus [28]): 0.008 µM (≈ 0.00307 µg/mL); MIC (Echovirus [29]): 0.03 µM (≈ 0.0115 µg/mL); MIC (Coxsackievirus [30]): 0.21 µM (≈ 0.0805 µg/mL)
Cc1cc(CCCCCOc2c(Cl)cc(C3=NCCO3)cc2C(F)(F)F)on1	–	–	1.3 µM (≈ 0.542 µg/mL)	0.2 µM (≈ 0.0834 µg/mL)	0.54 µM (≈ 0.225 µg/mL)	0.2 µM (≈ 0.0834 µg/mL)	0.8 µM (≈ 0.333 µg/mL)	0.5 µM (≈ 0.208 µg/mL)	1 µM (≈ 0.417 µg/mL)	0.4 µM (≈ 0.167 µg/mL)	0.2 µM (≈ 0.0834 µg/mL)	1.3 µM (≈ 0.542 µg/mL)	0.05 µM (≈ 0.0208 µg/mL)	–	–
COc1cc(C2=NCCO2)cc(OC)c1OCCCCCc1cc(C)no1	33.4 µM (≈ 12.5 µg/mL)	13.4 µM (≈ 5.02 µg/mL)	13.4 µM (≈ 5.02 µg/mL)	–	9.9 µM (≈ 3.71 µg/mL)	6.2 µM (≈ 2.32 µg/mL)	12.6 µM (≈ 4.72 µg/mL)	7.7 µM (≈ 2.88 µg/mL)	14.7 µM (≈ 5.5 µg/mL)	0.6 µM (≈ 0.225 µg/mL)	–	–	–	16.7 µM (≈ 6.25 µg/mL)	–
Cc1cc(CCCCCOc2ccc(C3=NCCO3)cc2)on1	9.9 µM (≈ 3.11 µg/mL)	1.2 µM (≈ 0.377 µg/mL)	7 µM (≈ 2.2 µg/mL)	0.3 µM (≈ 0.0943 µg/mL)	5.16 µM (≈ 1.62 µg/mL)	1.1 µM (≈ 0.346 µg/mL)	15 µM (≈ 4.72 µg/mL)	5.2 µM (≈ 1.63 µg/mL)	0.4 µM (≈ 0.126 µg/mL)	1.5 µM (≈ 0.472 µg/mL)	–	–	inactive	7 µM (≈ 2.2 µg/mL)	MIC (Enterovirus [2]): inactive; MIC (Enterovirus [32]): 0.9 µM (≈ 0.283 µg/mL); MIC (Enterovirus [32]; Enterovirus, read-out: MIC): 0.7 µM (≈ 0.22 µg/mL)
